According to article PMC9898131 (Nature chemical biology, 2022):

Target: COQ8A^NΔ250 (Homo sapiens, UniProt Q8NI60)
Assay: Differential scanning fluorimetry
Assay type: binding
Settings: 100 μM inhibitor, 10 μM COQ8A^NΔ250
Summary of the method: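 Recombinant COQ8A^NΔ250 purified on cobalt IMAC resin, exchanged into 20 mM HEPES pH 7.2, 300 mM NaCl, 10% glycerol, 5 mM BME. They were spun briefly, then kept 10 min at room temperature in the dark before melting.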

COQ8A^NΔ250, sequence (Q8NI60 251-647 limits assumed, stated change not applied): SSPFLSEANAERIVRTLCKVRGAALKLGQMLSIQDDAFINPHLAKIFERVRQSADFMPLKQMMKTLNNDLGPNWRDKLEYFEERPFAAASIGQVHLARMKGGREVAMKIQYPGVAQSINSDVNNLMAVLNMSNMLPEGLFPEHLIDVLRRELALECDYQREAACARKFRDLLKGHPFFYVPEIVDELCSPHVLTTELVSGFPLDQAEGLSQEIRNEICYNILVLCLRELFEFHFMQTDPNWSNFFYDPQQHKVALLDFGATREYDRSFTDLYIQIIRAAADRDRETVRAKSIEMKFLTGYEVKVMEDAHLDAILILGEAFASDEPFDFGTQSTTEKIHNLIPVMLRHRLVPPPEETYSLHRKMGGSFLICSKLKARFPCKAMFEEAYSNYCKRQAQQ

COQ8A melting temperature increase (ΔTm): weak-binding control
SMILES: C#Cc1cccc(Nc2ncnc3cc(OCCOC)c(OCCOC)cc23)c1 [erlotinib]
